Reference: ChEMBL document CHEMBL5058577, “EUbOPEN Chemogenomics Library 2 (Multiplex)” (2022)

Test system: HEK-293T
Test: Multiplex assay against HEK293T
Type: toxicity, cell-based
Details: human
How it was run: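 Tubulin, mitochondrial-mass and membrane-permeability phenotypes are per cents of healthy-nucleus cells. Cells were gated by CellPathfinder machine learning into Hoechst high-intensity objects or normal cells, normal cells into healthy, pyknosed or fragmented nuclei, and pyknosed cells into mitotic or apoptotic. Before that, live cells stained at seeding with Hoechst33342, BioTracker Green Microtubule Cytoskeleton Dye, MitoTracker Red and Annexin V Alexa Fluor 680 were imaged on a CQ1 microscope at 37°C and 5% CO2 after compound addition.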

[1] = 12 h, 1 µM, compound concentration 1 uM, replicate 1
[2] = 12 h, 1 µM, compound concentration 1 uM, replicate 2
[3] = 12 h, 10 µM, compound concentration 10 uM, replicate 1
[4] = 12 h, 10 µM, compound concentration 10 uM, replicate 2
[5] = 24 h, 1 µM, compound concentration 1 uM, replicate 1
[6] = 24 h, 1 µM, compound concentration 1 uM, replicate 2
[7] = 24 h, 10 µM, compound concentration 10 uM, replicate 1
[8] = 24 h, 10 µM, compound concentration 10 uM, replicate 2
[9] = 48 h, 1 µM, compound concentration 1 uM, replicate 1
[10] = 48 h, 1 µM, compound concentration 1 uM, replicate 2
[11] = 48 h, 10 µM, compound concentration 10 uM, replicate 1
[12] = 48 h, 10 µM, compound concentration 10 uM, replicate 2

SMILES: COCCn1c(C)c(C)s/c1=N\C(=O)C1C(C)(C)C1(C)C
- Population Apoptotic (%) [1]: 37%
- Population Fragmented Nuclei (%) [1]: 10%
- Population Healthy Nuclei (%) [1]: 77%
- Population Hoechst High Intensity Objects (%) [1]: 6%
- Population Membrane Permeable-Phenotype (%) [1]: 0%
- Population Mitochondria Different-Phenotype (%) [1]: 45%
- Population Mitotic Cells (%) [1]: 62%
- Population Normal (%) [1]: 93%
- Population Pyknosed Nuclei (%) [1]: 12%
- Population Tubulin-Different-Phenotype (%) [1]: 29%
- Total Cell Count [1]: 335
- Population Apoptotic (%) [2]: 41%
- Population Fragmented Nuclei (%) [2]: 5%
- Population Healthy Nuclei (%) [2]: 82%
- Population Hoechst High Intensity Objects (%) [2]: 4%
- Population Mitochondria Different-Phenotype (%) [2]: 77%
- Population Mitotic Cells (%) [2]: 58%
- Population Normal (%) [2]: 95%
- Population Tubulin-Different-Phenotype (%) [2]: 26%
- Total Cell Count [2]: 304
- Population Apoptotic (%) [3]: 77%
- Population Fragmented Nuclei (%) [3]: 33%
- Population Healthy Nuclei (%) [3]: 52%
- Population Hoechst High Intensity Objects (%) [3]: 18%
- Population Membrane Permeable-Phenotype (%) [3]: 0%
- Population Mitochondria Different-Phenotype (%) [3]: 91%
- Population Mitotic Cells (%) [3]: 22%
- Population Normal (%) [3]: 81%
- Population Pyknosed Nuclei (%) [3]: 13%
- Population Tubulin-Different-Phenotype (%) [3]: 67%
- Total Cell Count [3]: 80
- Population Apoptotic (%) [4]: 53%
- Population Fragmented Nuclei (%) [4]: 8%
- Population Healthy Nuclei (%) [4]: 75%
- Population Hoechst High Intensity Objects (%) [4]: 11%
- Population Mitochondria Different-Phenotype (%) [4]: 72%
- Population Mitotic Cells (%) [4]: 46%
- Population Normal (%) [4]: 88%
- Population Pyknosed Nuclei (%) [4]: 16%
- Population Tubulin-Different-Phenotype (%) [4]: 38%
- Total Cell Count [4]: 315
- Population Apoptotic (%) [5]: 19%
- Population Fragmented Nuclei (%) [5]: 7%
- Population Healthy Nuclei (%) [5]: 81%
- Population Hoechst High Intensity Objects (%) [5]: 4%
- Population Membrane Permeable-Phenotype (%) [5]: 0%
- Population Mitochondria Different-Phenotype (%) [5]: 26%
- Population Mitotic Cells (%) [5]: 80%
- Population Normal (%) [5]: 95%
- Population Pyknosed Nuclei (%) [5]: 11%
- Population Tubulin-Different-Phenotype (%) [5]: 20%
- Total Cell Count [5]: 447
- Population Apoptotic (%) [6]: 35%
- Population Fragmented Nuclei (%) [6]: 8%
- Population Hoechst High Intensity Objects (%) [6]: 7%
- Population Mitochondria Different-Phenotype (%) [6]: 47%
- Population Mitotic Cells (%) [6]: 64%
- Population Normal (%) [6]: 92%
- Population Pyknosed Nuclei (%) [6]: 10%
- Population Tubulin-Different-Phenotype (%) [6]: 17%
- Total Cell Count [6]: 383
- Population Apoptotic (%) [7]: 71%
- Population Fragmented Nuclei (%) [7]: 30%
- Population Healthy Nuclei (%) [7]: 61%
- Population Hoechst High Intensity Objects (%) [7]: 15%
- Population Membrane Permeable-Phenotype (%) [7]: 0%
- Population Mitochondria Different-Phenotype (%) [7]: 53%
- Population Mitotic Cells (%) [7]: 28%
- Population Normal (%) [7]: 84%
- Population Pyknosed Nuclei (%) [7]: 8%
- Population Tubulin-Different-Phenotype (%) [7]: 36%
- Total Cell Count [7]: 101
- Population Apoptotic (%) [8]: 45%
- Population Fragmented Nuclei (%) [8]: 11%
- Population Healthy Nuclei (%) [8]: 75%
- Population Hoechst High Intensity Objects (%) [8]: 7%
- Population Mitochondria Different-Phenotype (%) [8]: 62%
- Population Mitotic Cells (%) [8]: 54%
- Population Normal (%) [8]: 92%
- Population Pyknosed Nuclei (%) [8]: 13%
- Population Tubulin-Different-Phenotype (%) [8]: 30%
- Total Cell Count [8]: 376
- Population Apoptotic (%) [9]: 20%
- Population Fragmented Nuclei (%) [9]: 13%
- Population Healthy Nuclei (%) [9]: 75%
- Population Hoechst High Intensity Objects (%) [9]: 3%
- Population Membrane Permeable-Phenotype (%) [9]: 0%
- Population Mitochondria Different-Phenotype (%) [9]: 22%
- Population Mitotic Cells (%) [9]: 79%
- Population Normal (%) [9]: 96%
- Population Pyknosed Nuclei (%) [9]: 11%
- Population Tubulin-Different-Phenotype (%) [9]: 14%
- Total Cell Count [9]: 649
- Population Apoptotic (%) [10]: 45%
- Population Fragmented Nuclei (%) [10]: 11%
- Population Healthy Nuclei (%) [10]: 81%
- Population Mitochondria Different-Phenotype (%) [10]: 31%
- Population Mitotic Cells (%) [10]: 55%
- Population Normal (%) [10]: 97%
- Population Pyknosed Nuclei (%) [10]: 7%
- Population Tubulin-Different-Phenotype (%) [10]: 12%
- Total Cell Count [10]: 567
- Population Apoptotic (%) [11]: 60%
- Population Fragmented Nuclei (%) [11]: 18%
- Population Healthy Nuclei (%) [11]: 73%
- Population Hoechst High Intensity Objects (%) [11]: 2%
- Population Membrane Permeable-Phenotype (%) [11]: 2%
- Population Mitochondria Different-Phenotype (%) [11]: 30%
- Population Mitotic Cells (%) [11]: 40%
- Population Normal (%) [11]: 97%
- Population Pyknosed Nuclei (%) [11]: 8%
- Population Tubulin-Different-Phenotype (%) [11]: 31%
- Total Cell Count [11]: 191
- Population Apoptotic (%) [12]: 38%
- Population Fragmented Nuclei (%) [12]: 13%
- Population Healthy Nuclei (%) [12]: 79%
- Population Hoechst High Intensity Objects (%) [12]: 4%
- Population Membrane Permeable-Phenotype (%) [12]: 0%
- Population Mitochondria Different-Phenotype (%) [12]: 46%
- Population Mitotic Cells (%) [12]: 61%
- Population Normal (%) [12]: 95%
- Population Pyknosed Nuclei (%) [12]: 6%
- Population Tubulin-Different-Phenotype (%) [12]: 24%
- Total Cell Count [12]: 493

SMILES: Nc1nc(-c2ccco2)c2cnn(Cc3ccccc3F)c2n1
- Population Apoptotic (%) [1]: 37%
- Population Fragmented Nuclei (%) [1]: 6%
- Population Healthy Nuclei (%) [1]: 76%
- Population Hoechst High Intensity Objects (%) [1]: 9%
- Population Membrane Permeable-Phenotype (%) [1]: 0%
- Population Mitochondria Different-Phenotype (%) [1]: 58%
- Population Mitotic Cells (%) [1]: 62%
- Population Normal (%) [1]: 90%
- Population Pyknosed Nuclei (%) [1]: 16%
- Population Tubulin-Different-Phenotype (%) [1]: 41%
- Total Cell Count [1]: 300
- Population Apoptotic (%) [2]: 36%
- Population Fragmented Nuclei (%) [2]: 5%
- Population Healthy Nuclei (%) [2]: 81%
- Population Hoechst High Intensity Objects (%) [2]: 11%
- Population Mitochondria Different-Phenotype (%) [2]: 64%
- Population Mitotic Cells (%) [2]: 63%
- Population Normal (%) [2]: 88%
- Population Pyknosed Nuclei (%) [2]: 13%
- Population Tubulin-Different-Phenotype (%) [2]: 23%
- Total Cell Count [2]: 404
- Population Apoptotic (%) [3]: 33%
- Population Fragmented Nuclei (%) [3]: 7%
- Population Healthy Nuclei (%) [3]: 73%
- Population Hoechst High Intensity Objects (%) [3]: 8%
- Population Membrane Permeable-Phenotype (%) [3]: 0%
- Population Mitochondria Different-Phenotype (%) [3]: 61%
- Population Mitotic Cells (%) [3]: 66%
- Population Normal (%) [3]: 91%
- Population Pyknosed Nuclei (%) [3]: 19%
- Population Tubulin-Different-Phenotype (%) [3]: 43%
- Total Cell Count [3]: 306
- Population Apoptotic (%) [4]: 40%
- Population Fragmented Nuclei (%) [4]: 6%
- Population Healthy Nuclei (%) [4]: 76%
- Population Hoechst High Intensity Objects (%) [4]: 12%
- Population Mitochondria Different-Phenotype (%) [4]: 68%
- Population Mitotic Cells (%) [4]: 60%
- Population Normal (%) [4]: 87%
- Population Pyknosed Nuclei (%) [4]: 17%
- Population Tubulin-Different-Phenotype (%) [4]: 26%
- Total Cell Count [4]: 265
- Population Apoptotic (%) [5]: 30%
- Population Fragmented Nuclei (%) [5]: 7%
- Population Healthy Nuclei (%) [5]: 77%
- Population Hoechst High Intensity Objects (%) [5]: 7%
- Population Membrane Permeable-Phenotype (%) [5]: 0%
- Population Mitochondria Different-Phenotype (%) [5]: 36%
- Population Mitotic Cells (%) [5]: 69%
- Population Normal (%) [5]: 92%
- Population Pyknosed Nuclei (%) [5]: 15%
- Population Tubulin-Different-Phenotype (%) [5]: 26%
- Total Cell Count [5]: 396
- Population Apoptotic (%) [6]: 28%
- Population Fragmented Nuclei (%) [6]: 9%
- Population Healthy Nuclei (%) [6]: 81%
- Population Hoechst High Intensity Objects (%) [6]: 5%
- Population Mitochondria Different-Phenotype (%) [6]: 46%
- Population Mitotic Cells (%) [6]: 71%
- Population Normal (%) [6]: 94%
- Population Pyknosed Nuclei (%) [6]: 9%
- Population Tubulin-Different-Phenotype (%) [6]: 17%
- Total Cell Count [6]: 514
- Population Apoptotic (%) [7]: 38%
- Population Fragmented Nuclei (%) [7]: 11%
- Population Healthy Nuclei (%) [7]: 67%
- Population Hoechst High Intensity Objects (%) [7]: 6%
- Population Membrane Permeable-Phenotype (%) [7]: 2%
- Population Mitochondria Different-Phenotype (%) [7]: 52%
- Population Mitotic Cells (%) [7]: 61%
- Population Normal (%) [7]: 93%
- Population Pyknosed Nuclei (%) [7]: 21%
- Population Tubulin-Different-Phenotype (%) [7]: 31%
- Total Cell Count [7]: 334
- Population Apoptotic (%) [8]: 35%
- Population Hoechst High Intensity Objects (%) [8]: 10%
- Population Membrane Permeable-Phenotype (%) [8]: 0%
- Population Mitochondria Different-Phenotype (%) [8]: 59%
- Population Mitotic Cells (%) [8]: 64%
- Population Normal (%) [8]: 89%
- Population Tubulin-Different-Phenotype (%) [8]: 23%
- Total Cell Count [8]: 328
- Population Apoptotic (%) [9]: 32%
- Population Fragmented Nuclei (%) [9]: 12%
- Population Healthy Nuclei (%) [9]: 75%
- Population Hoechst High Intensity Objects (%) [9]: 3%
- Population Membrane Permeable-Phenotype (%) [9]: 1%
- Population Mitochondria Different-Phenotype (%) [9]: 31%
- Population Mitotic Cells (%) [9]: 67%
- Population Normal (%) [9]: 96%
- Population Pyknosed Nuclei (%) [9]: 12%
- Population Tubulin-Different-Phenotype (%) [9]: 18%
- Total Cell Count [9]: 641
- Population Apoptotic (%) [10]: 28%
- Population Fragmented Nuclei (%) [10]: 14%
- Population Healthy Nuclei (%) [10]: 78%
- Population Hoechst High Intensity Objects (%) [10]: 4%
- Population Mitochondria Different-Phenotype (%) [10]: 21%
- Population Mitotic Cells (%) [10]: 71%
- Population Normal (%) [10]: 95%
- Population Pyknosed Nuclei (%) [10]: 7%
- Population Tubulin-Different-Phenotype (%) [10]: 14%
- Total Cell Count [10]: 769
- Population Apoptotic (%) [11]: 36%
- Population Fragmented Nuclei (%) [11]: 16%
- Population Healthy Nuclei (%) [11]: 73%
- Population Hoechst High Intensity Objects (%) [11]: 7%
- Population Membrane Permeable-Phenotype (%) [11]: 0%
- Population Mitochondria Different-Phenotype (%) [11]: 42%
- Population Mitotic Cells (%) [11]: 63%
- Population Normal (%) [11]: 92%
- Population Pyknosed Nuclei (%) [11]: 9%
- Population Tubulin-Different-Phenotype (%) [11]: 19%
- Total Cell Count [11]: 412
- Population Apoptotic (%) [12]: 28%
- Population Fragmented Nuclei (%) [12]: 13%
- Population Healthy Nuclei (%) [12]: 74%
- Population Mitochondria Different-Phenotype (%) [12]: 43%
- Population Mitotic Cells (%) [12]: 71%
- Population Pyknosed Nuclei (%) [12]: 12%
- Population Tubulin-Different-Phenotype (%) [12]: 15%
- Total Cell Count [12]: 398
